This is an account of results in article PMC2646753 (Biochemistry, 2008).

Assay [1] addresses T1, QacR(E57Q) (Staphylococcus aureus, UniProt P0A0N4, E57Q).
T1 sequence (P0A0N4 1-188 E57Q): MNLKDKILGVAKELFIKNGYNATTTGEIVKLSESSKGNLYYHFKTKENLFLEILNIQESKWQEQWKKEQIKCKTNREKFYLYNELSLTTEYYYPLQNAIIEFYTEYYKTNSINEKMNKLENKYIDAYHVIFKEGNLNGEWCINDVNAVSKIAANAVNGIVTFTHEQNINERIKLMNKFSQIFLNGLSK
Kind of assay: Intrinsic tryptophan fluorescence quenching, QacR. The class given is binding.

The target of the next assay is T2, QacR(E57A) (Staphylococcus aureus, UniProt P0A0N4, E57A).
T2 sequence (P0A0N4 1-188 E57A): T1 sequence (P0A0N4 1-188 E57Q) with Q57A
Nature of the assay: Intrinsic tryptophan fluorescence quenching, QacR. It is filed as binding.

The target in assay [2] is T3, QacR(E57Q/E58Q) (Staphylococcus aureus, UniProt P0A0N4, E57Q/E58Q).
T3 sequence (P0A0N4 1-188 E57Q/E58Q): T1 sequence (P0A0N4 1-188 E57Q) with E58Q
Nature of the assay: Intrinsic tryptophan fluorescence quenching, QacR. The class given is binding.

Assay [3] deals with T3, QacR(E57Q/E58Q). Nature of the assay: Isothermal titration calorimetry, QacR. The class given is binding. (ITC needs no label: the signal is the heat of the interaction.)
For assay [4], the target named is T1, QacR(E57Q). Nature of the assay: Isothermal titration calorimetry, QacR. It is filed as binding.
The target in the next assay is T4, wt QacR (Staphylococcus aureus, UniProt P0A0N4).
T4 sequence (P0A0N4 1-188): T1 sequence (P0A0N4 1-188 E57Q) with Q57E
Kind of assay: Isothermal titration calorimetry, wt QacR. It is filed as binding.

The target in another assay is T5, QacR(E58Q) (Staphylococcus aureus, UniProt P0A0N4, E58Q).
T5 sequence (P0A0N4 1-188 E58Q): T1 sequence (P0A0N4 1-188 E57Q) with Q57E, E58Q
Kind of assay: Isothermal titration calorimetry, QacR. The class given is binding.

The test system of the next assay is mutant QacR proteins. Kind of assay: Intrinsic tryptophan fluorescence quenching, mutant QacR proteins compared to wt. The class given is binding, Staphylococcus aureus. The conditions noted are these: all mutant QacR proteins of Table 2 vs wt QacR. In short, it runs like this:
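C-terminally His6-tagged QacR variants were expressed in E. coli DH5α, Ni2+-NTA purified, and dialysed into 1 M NaCl, 20 mM Tris-HCl, 5% glycerol, pH 7.5. Kd was derived from quenching of intrinsic tryptophan fluorescence intensity on ligand titration. Ligands came from 2.5 mM stocks in water, diluted in 100 mM NaCl, 15 mM Tris-HCl, 2.5% glycerol, pH 7.5. Each Kd is the mean of three independent experiments.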

The structures appear in SMILES notation. Where a chain is given by its changes, count along the chain named.

The term Kd denotes the concentration at which binding is half-saturated. High values mean lower affinity, low ones higher affinity. Take `COc1ccc2cc3[n+](cc2c1OC)CCc1cc2c(cc1-3)OCO2` [Be, berberine]: the figures for the Kd on QacR(E57Q) [1], at QacR(E57A) and at QacR(E57Q/E58Q) [2] were 1.39 ± 0.15 µM, 1.88 ± 0.23 µM and 0.32 ± 0.15 µM, respectively. Further, the “increase in binding affinity compared to wt QacR” value at QacR(E57Q/E58Q) [2] (QacR(E57Q/E58Q) vs wt QacR) is 9 fold.

Consider `Cc1cc(N)c2ccccc2[n+]1CCCCCCCCCC[n+]1c(C)cc(N)c2ccccc21` [Dq, dequalinium], for which the Kd on QacR(E57Q/E58Q) [3] came to 5.2 ± 3.8 µM; at QacR(E57Q) [4] it was 1.95 ± 0.18 µM; at wt QacR, 1.3 ± 0.3 µM; on QacR(E58Q), 2.4 ± 0.2 µM. Also, at QacR(E57Q/E58Q) [3] (QacR(E57Q/E58Q) vs wt QacR, ITC), the “decrease in binding affinity compared to wt QacR” value was 4 fold.

Regarding `CN(C)c1ccc(C(=C2C=CC(=[N+](C)C)C=C2)c2ccccc2)cc1` [MG, malachite green], in the assay on mutant QacR proteins, the “change in binding affinity of mutant QacR proteins compared to wt QacR” value is ≤ 2.4 fold. In addition, the Kd came to 1.77 ± 0.17 µM on QacR(E57Q) [1], 2.98 ± 0.23 µM at QacR(E57A) and 1.99 ± 0.08 µM at QacR(E57Q/E58Q) [2].
